Data on 39 compounds can be found in ChEMBL document CHEMBL3045055, “Synthesis and antifungal activities of carabrol ester derivatives” (J Agric Food Chem, 2012).

In brackets after ≈: the same amount, converted by molar mass.

For this experiment, the system named is Colletotrichum lagenaria. Description: Antifungal activity against Colletotrichum lagenaria assessed as inhibition of spore germination at 24 +/- 1 degC for 8 hr (plant disease: on leaf and fruit). In kind it is functional, organism-based. Summed up: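 C. lagenarium isolate (Accession No. 36199, Agricultural Culture Collection of China) grown 2 weeks at 25 ± 1 °C on PDA. Conidia flooded off with sterile water, filtered through cheesecloth, and suspended in water with 0.1% (v/v) Tween 20 at 1.0 × 10^6 spore/mL by hemocytometer. Samples dissolved in methanol, diluted with sterile water to test solutions; spore germination inhibition read, IC50 derived.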
As to `C=C1C(=O)O[C@@H]2C[C@]3(C)C(CCC(C)OC(=O)c4cnc(C)cn4)[C@@H]3C[C@H]12` (some centres undefined), the IC50 came out at 20.5 mg/L (≈ 55.3 µM).

With `C=C1C(=O)O[C@@H]2C[C@]3(C)C(CCC(C)OC(=O)/C=C/c4ccc([N+](=O)[O-])cc4)[C@@H]3C[C@H]12` (some centres undefined), the IC50 stood at 22.8 mg/L (≈ 53.7 µM).

Turning to `C=C1C(=O)O[C@@H]2C[C@]3(C)C(CCC(C)OC(=O)/C=C/c4ccc(OC)c(OC)c4)[C@@H]3C[C@H]12` (some centres undefined), the IC50 came to 25.1 mg/L (≈ 56.9 µM).

On to `C=C1C(=O)O[C@@H]2C[C@]3(C)C(CCC(C)OC(=O)c4cccc(OC)c4OC)[C@@H]3C[C@H]12` (some centres undefined) [CARABRYL 2,3-DIMETHOXYBENZOATE], for which the IC50 came to 35.8 mg/L (≈ 86.3 µM).

For the compound `C=C1C(=O)O[C@@H]2C[C@]3(C)C(CCC(C)OC(=O)/C=C/C=C/C)[C@@H]3C[C@H]12` (some centres undefined) [CARABRYL 2,4-HEXADIENOATE], the IC50 was 8.41 mg/L (≈ 24.4 µM).

With `C=C1C(=O)O[C@@H]2C[C@]3(C)C(CCC(C)OC(=O)c4ccccc4Br)[C@@H]3C[C@H]12` (some centres undefined) [CARABRYL 2-BROMOBENZOATE], the IC50 was 29.2 mg/L (≈ 67.3 µM).

Consider `C=C1C(=O)O[C@@H]2C[C@]3(C)C(CCC(C)OC(=O)c4cccnc4Cl)[C@@H]3C[C@H]12` (some centres undefined) [CARABRYL 2-CHLORONICOTINATE], for which the IC50 turned out to be 4.62 mg/L (≈ 11.8 µM).

With `C=C1C(=O)O[C@@H]2C[C@]3(C)C(CCC(C)OC(=O)c4ccccc4OCC)[C@@H]3C[C@H]12` (some centres undefined) [CARABRYL 2-ETHOXYBENZOATE], the IC50 is 41.6 mg/L (≈ 104 µM).

With `C=C1C(=O)O[C@@H]2C[C@]3(C)C(CCC(C)OC(=O)c4ccccc4I)[C@@H]3C[C@H]12` (some centres undefined) [CARABRYL 2-IODOBENZOATE], the IC50 was 39 mg/L (≈ 81.3 µM).

With `C=C1C(=O)O[C@@H]2C[C@]3(C)C(CCC(C)OC(=O)c4ccccc4OC)[C@@H]3C[C@H]12` (some centres undefined) [CARABRYL 2-METHOXYBENZOATE], the half-inhibitory concentration (IC50) stood at 46.1 mg/L (≈ 120 µM).

Take `C=C1C(=O)O[C@@H]2C[C@]3(C)C(CCC(C)OC(=O)c4ccccc4C)[C@@H]3C[C@H]12` (some centres undefined) [CARABRYL 2-METHYLBENZOATE]: the IC50 came out at 52.3 mg/L (≈ 142 µM).

For `C=C1C(=O)O[C@@H]2C[C@]3(C)C(CCC(C)OC(=O)c4cccs4)[C@@H]3C[C@H]12` (some centres undefined) [CARABRYL 2-THIOPHENECARBOXYLATE], the IC50 was 30.8 mg/L (≈ 85.5 µM).

For the compound `C=C1C(=O)O[C@@H]2C[C@]3(C)C(CCC(C)OC(=O)c4ccc(OC)c(OC)c4)[C@@H]3C[C@H]12` (some centres undefined) [CARABRYL 3,4-DIMETHOXYBENZOATE], the concentration for half-maximal inhibition (IC50) is 33 mg/L (≈ 79.5 µM).

With `C=C1C(=O)O[C@@H]2C[C@]3(C)C(CCC(C)OC(=O)c4cccc(Br)c4)[C@@H]3C[C@H]12` (some centres undefined) [CARABRYL 3-BROMOBENZOATE], the IC50 came to 36.7 mg/L (≈ 84.7 µM).

On to `C=C1C(=O)O[C@@H]2C[C@]3(C)C(CCC(C)OC(=O)c4cccc(Cl)c4)[C@@H]3C[C@H]12` (some centres undefined) [CARABRYL 3-CHLOROBENZOATE], for which the half-inhibitory concentration (IC50) amounted to 26.7 mg/L (≈ 68.7 µM).

With `C=C1C(=O)O[C@@H]2C[C@]3(C)C(CCC(C)OC(=O)c4cccc(F)c4)[C@@H]3C[C@H]12` (some centres undefined) [CARABRYL 3-FLUOROBENZOATE], the IC50 was determined as 30.4 mg/L (≈ 81.7 µM).

For `C=C1C(=O)O[C@@H]2C[C@]3(C)C(CCC(C)OC(=O)CCc4c[nH]c5ccccc45)[C@@H]3C[C@H]12` (some centres undefined) [CARABRYL 3-INDOLEPROPIONATE], the IC50 was determined as 12.8 mg/L (≈ 30.4 µM).

For `C=C1C(=O)O[C@@H]2C[C@]3(C)C(CCC(C)OC(=O)c4cccc(OC)c4)[C@@H]3C[C@H]12` (some centres undefined) [CARABRYL 3-METHOXYBENZOATE], the IC50 came out at 49.4 mg/L (≈ 129 µM).

For the compound `C=C1C(=O)O[C@@H]2C[C@]3(C)C(CCC(C)OC(=O)/C=C/c4ccccc4)[C@@H]3C[C@H]12` (some centres undefined) [CARABRYL 3-PHENYLACRYLATE], the IC50 came out at 33.2 mg/L (≈ 87.3 µM).

Consider `C=C1C(=O)O[C@@H]2C[C@]3(C)C(CCC(C)OC(=O)CCc4ccccc4)[C@@H]3C[C@H]12` (some centres undefined) [CARABRYL 3-PHENYLPROPANOATE], for which the IC50 amounted to 13.2 mg/L (≈ 34.6 µM).

In the case of `C=C1C(=O)O[C@@H]2C[C@]3(C)C(CCC(C)OC(=O)c4ccc(Br)cc4)[C@@H]3C[C@H]12` (some centres undefined) [CARABRYL 4-BROMOBENZOATE], the IC50 came out at 31.3 mg/L (≈ 72.2 µM).

`C=C1C(=O)O[C@@H]2C[C@]3(C)C(CCC(C)OC(=O)Cc4ccc(Br)cc4)[C@@H]3C[C@H]12` (some centres undefined) [CARABRYL 4-BROMOPHENYLACETATE]: the IC50 worked out at 44.4 mg/L (≈ 99.3 µM).

As for `C=C1C(=O)O[C@@H]2C[C@]3(C)C(CCC(C)OC(=O)c4ccc(Cl)cc4)[C@@H]3C[C@H]12` (some centres undefined) [CARABRYL 4-CHLOROBENZOATE], the IC50 was found to be 31.8 mg/L (≈ 81.8 µM).

As to `C=C1C(=O)O[C@@H]2C[C@]3(C)C(CCC(C)OC(=O)c4ccc(C#N)cc4)[C@@H]3C[C@H]12` (some centres undefined) [CARABRYL 4-CYANOBENZOATE], the IC50 is 2.7 mg/L (≈ 7.12 µM).

As for `C=C1C(=O)O[C@@H]2C[C@]3(C)C(CCC(C)OC(=O)c4ccc(F)cc4)[C@@H]3C[C@H]12` (some centres undefined) [CARABRYL 4-FLUOROBENZOATE], the IC50 came out at 21.2 mg/L (≈ 57 µM).

With `C=C1C(=O)O[C@@H]2C[C@]3(C)C(CCC(C)OC(=O)c4ccc(I)cc4)[C@@H]3C[C@H]12` (some centres undefined) [CARABRYL 4-IODOBENZOATE], the IC50 turned out to be 33.5 mg/L (≈ 69.7 µM).

With `C=C1C(=O)O[C@@H]2C[C@]3(C)C(CCC(C)OC(=O)c4ccc(C(C)C)cc4)[C@@H]3C[C@H]12` (some centres undefined) [CARABRYL 4-ISOPROPYLBENZOATE], the IC50 was 2.82 mg/L (≈ 7.11 µM).

Turning to `C=C1C(=O)O[C@@H]2C[C@]3(C)C(CCC(C)OC(=O)c4ccc(OC)cc4)[C@@H]3C[C@H]12` (some centres undefined) [CARABRYL 4-METHOXYBENZOATE], the IC50 was 47.5 mg/L (≈ 123 µM).

For `C=C1C(=O)O[C@@H]2C[C@]3(C)C(CCC(C)OC(C)=O)[C@@H]3C[C@H]12` (some centres undefined) [CARABRYL ACETATE], the IC50 was found to be 10.8 mg/L.

On to `C=C1C(=O)O[C@@H]2C[C@]3(C)C(CCC(C)OC(=O)Cc4cccc5ccccc45)[C@@H]3C[C@H]12` (stereo partly drawn) [CARABRYL ALPHA-NAPHTHYLACETATE], for which the IC50 turned out to be 30.3 mg/L (≈ 72.3 µM).

Consider `C=C1C(=O)O[C@@H]2C[C@]3(C)C(CCC(C)OC(=O)c4cccc5ccccc45)[C@@H]3C[C@H]12` (stereo partly drawn) [CARABRYL ALPHA-NAPHTHYLCARBOXYLATE], for which the IC50 is 23.3 mg/L (≈ 57.6 µM).

Consider `C=C1C(=O)O[C@@H]2C[C@]3(C)C(CCC(C)OC(=O)CCl)[C@@H]3C[C@H]12` (some centres undefined) [CARABRYL CHLOROACETATE], for which the IC50 was found to be 4.51 mg/L (≈ 13.8 µM).

With `C=C1C(=O)O[C@@H]2C[C@]3(C)C(CCC(C)OC(=O)c4ccncc4)[C@@H]3C[C@H]12` (some centres undefined) [CARABRYL ISONICOTINATE], the IC50 was 4.31 mg/L (≈ 12.1 µM).

Regarding `C=C1C(=O)O[C@@H]2C[C@]3(C)C(CCC(C)OC(=O)CCCCCCCCCCC)[C@@H]3C[C@H]12` (some centres undefined) [CARABRYL LAURATE], the IC50 is 33.6 mg/L (≈ 77.7 µM).

Consider `C=C1C(=O)O[C@@H]2C[C@]3(C)C(CCC(C)OC(=O)CCC)[C@@H]3C[C@H]12` (some centres undefined) [CARABRYL N-BUTYRATE], for which the IC50 came to 20.8 mg/L (≈ 65 µM).

As to `C=C1C(=O)O[C@@H]2C[C@]3(C)C(CCC(C)OC(=O)CCCC)[C@@H]3C[C@H]12` (some centres undefined) [CARABRYL N-PENTANOATE], the IC50 came to 31.2 mg/L (≈ 93.3 µM).

`C=C1C(=O)O[C@@H]2C[C@]3(C)C(CCC(C)OC(=O)c4cccnc4)[C@@H]3C[C@H]12` (some centres undefined) [CARABRYL NICOTINATE]: the IC50 was found to be 8.26 mg/L (≈ 23.2 µM).

As for `C=C1C(=O)O[C@@H]2C[C@]3(C)C(CCC(C)OC(=O)CC)[C@@H]3C[C@H]12` (some centres undefined) [CARABRYL PROPANOATE], the IC50 came to 23.3 mg/L (≈ 76 µM).

As to `N#Cc1c(Cl)c(Cl)c(Cl)c(C#N)c1Cl` [CHLOROTHALONIL], the IC50 turned out to be 0.87 mg/L (≈ 3.27 µM).

Usually IC50 stands for the concentration at which inhibition is half-maximal.
